# Source: PubChem
# Compounds with a hit are over-represented: about 2.9% of the library has one in this group of screens.
# M1 ag parental – nonselective activator or artifact in parental CHO-K1 cells | Fluo-8 calcium fluorescence; scaled to maximal ATP response, vehicle zero | activation, % at 3 µM | hit rate 0.48% among 360,000 | AID 602248; in the data active means activation above about 15%;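 further: untransfected CHO-K1 host cells lacking M1 receptor as counterscreen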
# OX1R antag-1 – antagonists of human orexin 1 receptor (OX1R). hit rate 1.8% among 330,000. AID 485270. OX1R-expressing cells, FRET antagonist read-out. inhibition, % at 6.6 µM. O43613; in the data active means inhibition mostly above about 38%, no sharp cut-off; inactive means mostly below about 40%
# Target sequence (O43613 whole entry, looked up): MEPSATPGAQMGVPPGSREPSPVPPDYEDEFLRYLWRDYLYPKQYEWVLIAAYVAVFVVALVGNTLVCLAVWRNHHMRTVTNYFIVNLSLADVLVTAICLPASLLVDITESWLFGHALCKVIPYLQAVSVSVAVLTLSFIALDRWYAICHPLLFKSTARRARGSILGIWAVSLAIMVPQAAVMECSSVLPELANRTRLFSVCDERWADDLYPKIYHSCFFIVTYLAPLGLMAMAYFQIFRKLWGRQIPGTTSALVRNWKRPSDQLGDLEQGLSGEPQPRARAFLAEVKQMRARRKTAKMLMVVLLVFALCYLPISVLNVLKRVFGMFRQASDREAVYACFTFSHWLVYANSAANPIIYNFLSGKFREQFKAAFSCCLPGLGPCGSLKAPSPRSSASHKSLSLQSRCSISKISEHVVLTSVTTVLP
# CHO-K1 Ca antag – nonselective inhibitor or artifact in parental CHO-K1 cells. ATP-induced calcium, Fluo-8 fluorescence. inhibition, % at 3 µM. hit rate 0.6% among 360,000;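 active means inhibition above a per-plate cutoff, the plate's mean sample inhibition plus 3 SD, cut at about 24% in these data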
# OX1R antag-2 – human HCRTR1 antagonism; hit rate 0.43% among 330,000; O43613; CHO/OX1R cells, Fluo-8 calcium fluorescence, orexin A; inhibition, % at 5 µM;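 active means inhibition above its plate's threshold, mean inhibition of all tested compounds on the plate plus 3 SD, cut at about 37% in these data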
# M1 PAM parental – counter-screen for M1 PAMs: effect in parental CHO-K1 cells; ATP EC20, Fluo-8 calcium fluorescence; 0% at ATP EC20, 100% at ATP max; activation, % at 3 µM; hit rate 0.02% among 360,000;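 active means activation above the run cutoff, the mean activation of all test compounds plus 3 SD, cut at about 40% in these data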;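 further: peak over basal fluorescence ratio in a 140 s read after ATP addition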
# CHO parental Ca – counter-screen: ATP calcium response change in parental CHO cells; parental CHO-K1, ATP-induced calcium, Fluo-8 fluorescence; inhibition, % at 5.6 µM; hit rate 0.63% among 330,000;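 active means inhibition above that plate's mean sample inhibition plus 3 SD, cut at about 26% in these data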
#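 Assay system – parental CHO cells · Reagent – ATP stimulus · Detection – intracellular calcium via Fluo-8 no-wash fluorescent dye · Evaluation – percent inhibition of ATP-evoked calcium rise, normalized to controls · Controls – ATP wells versus no-ATP DMSO wells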
# A number is an active result; - = inactive; . = no result given.
SMILES,M1 ag parental,OX1R antag-1,CHO-K1 Ca antag,OX1R antag-2,M1 PAM parental,CHO parental Ca
CCOc1ccccc1N(CC(=O)Nc1c(C)n(C)n(-c2ccccc2)c1=O)S(=O)(=O)c1ccccc1,-,57,-,-,-,-
Cc1ccc(NC(=O)/C(=C\c2ccc([N+](=O)[O-])cc2)NC(=O)c2ccccc2)cc1,-,-,-,-,-,-
CCN(CC)S(=O)(=O)c1cccc(NC(=O)/C=C/c2ccc([N+](=O)[O-])cc2)c1,-,-,-,-,-,-
OC(CN1CCC(Cc2ccccc2)CC1)c1ccccc1 (stereo unspecified),-,-,-,-,-,-
O=C(N/N=C/c1cc([N+](=O)[O-])ccc1Cl)c1ccc2nc[nH]c2c1,-,62,-,-,-,-
C=CCN1C=CC(=C/C=C(/C#N)C(=O)OCC)C=C1,-,60,-,-,-,-
Cc1onc(-c2ccccc2)c1C(=O)Nc1nc(-c2ccc(F)c(F)c2)cs1,-,-,-,-,-,-
Cc1ccc(Nc2cc(C)nn2-c2nc(C)cc(=O)[nH]2)cc1,-,-,-,41,-,55
CCCCCCCCN1C(=O)[C@H](CC(=O)NCC23CC4CC(CC(C4)C2)C3)C[C@@]2(C(=O)OCC)CCCC=C12,-,.,-,.,-,.
COc1ccc(N2CCN(C(=O)C(=O)c3cn(CC(=O)N4CCCCCC4)c4ccccc34)CC2)cc1,-,-,-,-,-,-
Cc1cc2n(n1)C(c1sccc1C)Nc1c(C)cccc1-2 (stereo unspecified),-,-,25,-,-,-
CC1/C(=N/O)CC(c2ccccc2)NC1c1ccccc1 (stereo unspecified),-,-,-,-,-,-
CCOc1ccc(-c2nc(C#N)c(NCC3CCCO3)o2)cc1 (stereo unspecified),-,-,-,-,-,-
COc1ccccc1-n1cnnc1SCC(=O)NCC1CCCO1 (stereo unspecified),-,-,-,-,-,-
COc1ccc(/C=N/NC(=O)c2cc(-c3cccn3C)n[nH]2)cc1OC,-,-,-,-,-,-
COC(=O)c1ccc(NC(=S)NCc2ccco2)cc1,-,-,30,-,-,-
O=C(CCN1C(=O)C2C3C=CC(C3)C2C1=O)N1CCN(c2ccccn2)CC1 (stereo unspecified),-,-,-,-,-,-
O=C1NC(=O)C2(N1)C(=O)c1cccc3cccc2c13 (stereo unspecified),100,.,-,.,-,.
CCN(CC)C(=O)c1cc2cc([N+](=O)[O-])ccc2s1,-,-,-,-,-,-
CCCOc1cc2c(C#N)c(N3CCCC3)nc(N)c2c(N)n1,-,-,-,-,-,-
O=c1[nH]c(-c2ccccc2)cnc1-c1ccccc1,-,-,-,-,-,-
CC(=O)NC12CC3CC(C1)CC(C(=O)N1CCN(S(=O)(=O)c4cccc(C(F)(F)F)c4)CC1)(C3)C2,-,-,-,-,-,-
COC(=O)CC1(C(=O)OC)Oc2ccccc2C(=O)N1c1ccc(F)cc1F (stereo unspecified),-,-,-,-,-,-
Fc1ccc(Cn2cc(C(=S)N3CCOCC3)c3ccccc32)cc1,23,-,-,-,-,-
O=C(CCN1C(=O)c2ccc([N+](=O)[O-])cc2C1=O)Nc1cccc(O)c1,-,45.6,-,-,-,-
SMILES,M1 ag parental,OX1R antag-1,CHO-K1 Ca antag,OX1R antag-2,M1 PAM parental,CHO parental Ca
COc1cccc(C2CC(=O)C3=C(C2)Nc2ccccc2N(C(=O)CCC(=O)O)C3c2ccc(F)cc2)c1 (stereo unspecified),-,-,-,-,-,99.4
CCOc1ccccc1OCCC(=O)OCC(=O)Nc1c(C)cc(C)cc1C,-,-,-,-,-,-
O=C(C1=C(c2ccccc2)C(=O)c2ccccc2C1=O)c1ccccc1,-,.,-,.,-,.
CCN(CC)c1ccc2cc(C(N)=O)c(=O)oc2c1,-,-,-,-,-,-
COc1ccc(CNC(=O)N2CCN(c3ccccc3OC)CC2)cc1,-,-,-,-,-,-
CC(C)c1cc(-c2cc(C(=O)Nc3ccccc3)on2)nc(NCC2CC2)n1,.,-,.,-,.,-
O=C(Cc1ccc([N+](=O)[O-])cc1)Nc1nccs1,-,-,-,-,-,-
O=c1cc(-c2c(F)c(F)c(F)c(F)c2F)oc2c(F)c(F)c(F)c(F)c12,.,45,.,43,.,68
Cc1nn(C)cc1C(=O)NNC(=S)Nc1ccccc1,-,-,-,-,-,-
CCc1noc(C)c1C(=O)Nc1nc(-c2ccc(NC(C)=O)cc2)cs1,-,58,-,-,-,-
C#CCOCCOCCOCCNc1nc(N2CCN(C(=O)CCCCCCCCCCNC(=O)[C@H](CCCCN)n3cc(CCO)nn3)CC2)nc(N2CCN(C(=O)CCCCCCCCCCNC(=O)[C@H](CCCCN)n3cc(C[C@@H](C)CC)nn3)CC2)n1,.,-,.,-,.,54
CCN(CC)C(=O)Cn1c(=O)n(C)c2ccccc21,-,-,-,-,-,-
NC(=O)C1CCN(C(=O)CSc2nc3ccccc3s2)CC1,-,-,23.8,-,-,-
COc1cccc(NC2=C(NCCO)C(=O)c3ccccc3C2=O)c1,-,45.6,-,-,-,-
CC(=O)NCCC1CCN(C(=O)c2cc(COc3ccc(C)nc3)on2)CC1,-,-,-,-,-,-
O=C(Cn1cnc2c(NCc3ccccc3)ncnc21)NCCCc1ccccc1,-,-,-,-,-,-
Cc1ccccc1NC(=O)COC(=O)c1cc(=O)c2ccccc2o1,.,-,.,-,.,-
CCOC(=O)C1(CCOC)CCN(Cc2ccncc2)CC1,-,-,-,-,-,-
N#Cc1ccsc1NC(=O)c1ccc(Cl)c([N+](=O)[O-])c1,18.6,88.3,-,-,-,45.8
CCOC(=O)C1=C(C)c2ccccc2N(C(=O)OC)C1(C)C(=O)OCC (stereo unspecified),-,33,-,-,-,-
O=C1C2CCc3ccccc3C2N1c1ccccc1 (stereo unspecified),-,-,-,-,-,-
Cc1ccc2nc3c(cc(C(N)=S)c(=N)n3CCCOC(C)C)c(=O)n2c1,-,47,-,-,-,-
CCN(CC)S(=O)(=O)c1ccc(Cl)c(C(=O)Nc2ccc(Cl)cc2[N+](=O)[O-])c1,-,-,-,-,-,50
Fc1ccc(-c2nc3ccccn3c2NCc2ccc3c(c2)OCO3)cc1,-,-,25.7,-,-,-
